Measurements taken from ChEMBL document CHEMBL3046951, “Volatile constituents from the leaves of Callicarpa japonica Thunb. and their antibacterial activities” (2004).

How the values were obtained:
[1] = test system: Staphylococcus aureus; assay: Antimicrobial activity against Staphylococcus aureus ATCC 25923 assessed as growth inhibition rate at 3.64 mg/l after 72 hr by spectrophotometry; type: functional; conditions: ATCC 25923, 72 h, read-out: GI
[2] = test system: Salmonella typhimurium; assay: Antimicrobial activity against Salmonella enterica subsp. enterica serovar Typhimurium ATCC 14028 assessed as growth inhibition rate at 3.64 mg/l after 72 hr by spectrophotometry; type: functional; conditions: ATCC 14028, 72 h, read-out: GI
Procedure, shortened: (§1)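 Salmonella Typhimurium ATCC 14028 grown in nutrient broth at 30 °C, precultured 24 h, then subcultured 1:100 for 18 h before testing. Single volatile compounds (>95% pure) were added. OD was read every 24 h over 72 h in a Bioscreen C, with 10% Tween 80 as the comparison control.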

[3] = test system: Listeria monocytogenes; assay: Antimicrobial activity against Listeria monocytogenes ATCC 19111 assessed as growth inhibition rate at 3.64 mg/l after 72 hr by spectrophotometry; type: functional; conditions: ATCC 19111, 72 h, read-out: GI
Procedure, shortened: (§2)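 L. monocytogenes was grown at 30 °C in tryptic soy broth, subcultured for 18 h, and exposed to pure volatile compounds (>95% purity). Growth was followed by Bioscreen C optical density every 24 h for 72 h against a 10% Tween 80 control.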

[4] = test system: Escherichia coli; assay: Antimicrobial activity against Escherichia coli O157:H7 ATCC 43894 assessed as growth inhibition rate at 3.64 mg/l after 72 hr by spectrophotometry; type: functional; conditions: O157:H7 ATCC 43894, 72 h, read-out: GI
[5] = test system: Bacillus cereus; assay: Antimicrobial activity against Bacillus cereus ATCC 11778 assessed as growth inhibition rate at 3.64 mg/l after 72 hr by spectrophotometry; type: functional; conditions: ATCC 11778, 72 h, read-out: GI
Procedure, shortened: (§3)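 Pure volatile compounds (purity >95%; one at 90%) were tested against B. cereus ATCC 11778. The strain was grown at 30 °C in nutrient broth for 24 h, then subcultured for 18 h. Optical density was read in a Bioscreen C every 24 h for 72 h, with 10% Tween 80 as the control.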

[6] = test system: Vibrio parahaemolyticus; assay: Antimicrobial activity against Vibrio parahaemolyticus ATCC 33844 assessed as growth inhibition rate at 3.64 mg/l after 72 hr by spectrophotometry; type: functional; conditions: ATCC 33844, 72 h, read-out: GI
[7] = test system: Salmonella typhimurium; assay: microbe, parasite or virus in culture; conditions: Salmonella enterica, ATCC 14028, 72 h, read-out: GI
[8] = test system: Staphylococcus aureus; assay: microbe, parasite or virus in culture; conditions: ATCC 25923, 72 h, read-out: GI
[9] = test system: Escherichia coli; assay: microbe, parasite or virus in culture; conditions: O157:H7 ATCC 43894, 72 h, read-out: GI
[10] = test system: Bacillus cereus; assay: microbe, parasite or virus in culture; conditions: ATCC 11778, 72 h, read-out: GI
[11] = test system: Listeria monocytogenes; assay: microbe, parasite or virus in culture; conditions: ATCC 19111, 72 h, read-out: GI
[12] = test system: Vibrio parahaemolyticus; assay: microbe, parasite or virus in culture; conditions: ATCC 33844, 72 h, read-out: GI
[13] = test system: Bacillus cereus; assay: Antimicrobial activity against Bacillus cereus ATCC 11778 assessed as growth inhibition rate at 1.44 mg/l after 72 hr by spectrophotometry; type: functional; conditions: ATCC 11778, 72 h, read-out: GI; procedure, shortened: as §3
[14] = test system: Vibrio parahaemolyticus; assay: Antimicrobial activity against Vibrio parahaemolyticus ATCC 33844 assessed as growth inhibition rate at 1.44 mg/l after 72 hr by spectrophotometry; type: functional; conditions: ATCC 33844, 72 h, read-out: GI
[15] = test system: Escherichia coli; assay: Antimicrobial activity against Escherichia coli O157:H7 ATCC 43894 assessed as growth inhibition rate at 1.44 mg/l after 72 hr by spectrophotometry; type: functional; conditions: O157:H7 ATCC 43894, 72 h, read-out: GI
[16] = test system: Staphylococcus aureus; assay: Antimicrobial activity against Staphylococcus aureus ATCC 25923 assessed as growth inhibition rate at 1.44 mg/l after 72 hr by spectrophotometry; type: functional; conditions: ATCC 25923, 72 h, read-out: GI
[17] = test system: Salmonella typhimurium; assay: Antimicrobial activity against Salmonella enterica subsp. enterica serovar Typhimurium ATCC 14028 assessed as growth inhibition rate at 1.44 mg/l after 72 hr by spectrophotometry; type: functional; conditions: ATCC 14028, 72 h, read-out: GI; procedure, shortened: as §1
[18] = test system: Listeria monocytogenes; assay: Antimicrobial activity against Listeria monocytogenes ATCC 19111 assessed as growth inhibition rate at 1.44 mg/l after 72 hr by spectrophotometry; type: functional; conditions: ATCC 19111, 72 h, read-out: GI; procedure, shortened: as §2

Structure (SMILES): CCc1ccco1
- inhibition of growth at 3.64 µg/mL [1]: 4.3%
- inhibition of growth at 3.64 µg/mL [2]: 1.6%
- inhibition of growth at 3.64 µg/mL [3]: 0%
- inhibition of growth at 3.64 µg/mL [4]: 0%
- inhibition of growth at 3.64 µg/mL [5]: 0%
- inhibition of growth at 3.64 µg/mL [6]: 2.3%

Structure (SMILES): CCO [ALCOHOL]
- inhibition of growth at 104.72 µg/mL [7]: 3.4%
- inhibition of growth at 104.72 µg/mL [8]: 3.2%
- inhibition of growth at 104.72 µg/mL [9]: 2%
- inhibition of growth at 104.72 µg/mL [10]: 0%
- inhibition of growth at 104.72 µg/mL [11]: 0%
- inhibition of growth at 104.72 µg/mL [12]: 3.9%

Structure (SMILES): CCOC(C)=O [ETHYL ACETATE]
- inhibition of growth at 1.44 µg/mL [13]: 0%
- inhibition of growth at 1.44 µg/mL [14]: 4.5%
- inhibition of growth at 1.44 µg/mL [15]: 0%
- inhibition of growth at 1.44 µg/mL [16]: 6.6%
- inhibition of growth at 1.44 µg/mL [17]: 9.3%
- inhibition of growth at 1.44 µg/mL [18]: 0%
